This is an account of results in ChEMBL document CHEMBL1255333, “Comparison of the in vitro efficacies of moxifloxacin and amoxicillin against Listeria monocytogenes” (2008).

Activity calls are given as the source filed them.

Test [1] relates to Listeria monocytogenes. The test is described as follows: Antibacterial activity against intracellular Listeria monocytogenes EGDe infected in bone marrow-derived BALB/c mouse macrophage assessed as reduction in the number of infected macrophages after 3 hrs. The test is classed as functional, organism-based. The essentials: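 Infected BALB/c bone marrow macrophages were stained with May-Grunwald-Giemsa and examined microscopically to determine the infection rate. Observations were made at 3, 6 and 24 h of exposure to antibiotic at 1x MIC or Cmax, or with no antibiotic.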

The subject of test [2] is Listeria monocytogenes. Briefly: Antibacterial activity against intracellular Listeria monocytogenes EGDe infected in bone marrow-derived BALB/c mouse macrophage assessed as reduction in bacterial count at four-eitght times of MIC after 3 hrs. The test is classed as functional, organism-based. The essentials:
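Bone marrow macrophages from BALB/c mice (7-8 weeks) were differentiated for 7 days in RPMI 1640 with 10% decomplemented FCS and 10% L-cell medium, at 37°C and 10% CO2. Cells at 3 x 10^5/ml were infected for 15 min at a bacteria:macrophage ratio of 10:1, washed, and preincubated for 45 min. They were then given antibiotic for up to 24 h, lysed in 0.1% Triton X-100, and plated in triplicate. Results are CFU/well, means ± SE of three experiments.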

For test [3], the system named is Listeria monocytogenes. The test is described as follows: Antibacterial activity against intracellular Listeria monocytogenes EGDe infected in bone marrow-derived BALB/c mouse macrophage assessed as prevention of bacterial release and spread of infection by preventing macrophage lysis after 24 hrs. The test is classed as functional, organism-based.
The subject of test [4] is Listeria monocytogenes. The test is described as follows: Antibacterial activity against intracellular Listeria monocytogenes EGDe infected in bone marrow-derived BALB/c mouse macrophage assessed as reduction in the formation of filopodium-like projections at >= MIC after 48 hrs by microscopy. The test is classed as functional, organism-based.
Test [5] has as its system Listeria monocytogenes. The test is described as follows: Antibacterial activity against extracellular Listeria monocytogenes EGDe at 400 times of MIC by time-kill study. The test is classed as functional, organism-based. The essentials: (§1)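 EGDe inoculum of 5 x 10^8 bacteria in Mueller-Hinton broth at 37°C. Antibiotic was added at 1x, 4x, 8x or 400x MIC. Counts were done in triplicate at set times by plating serial 10-fold dilutions on BHI agar, with or without 2 µg/ml moxifloxacin, for 48 h. Results are CFU/ml, means ± SE of three experiments. Bactericidal was defined as a >3-log10 drop at 24 h.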

Test [6] relates to Listeria monocytogenes. The test is described as follows: Antibacterial activity against extracellular Listeria monocytogenes EGDe at four times of MIC by time-kill study. The test is classed as functional, organism-based. The essentials: as §1
Test [7] relates to Listeria monocytogenes. Briefly: Antibacterial activity against extracellular Listeria monocytogenes EGDe at MIC by time-kill study. The test is classed as functional, organism-based. The method in brief:
as §1

For test [8], the system named is Listeria monocytogenes. Briefly: Antibacterial activity against intracellular Listeria monocytogenes EGDe infected in bone marrow-derived BALB/c mouse macrophage assessed as changes in morphology of intracellular bacteria observed to be ghostly, chained, and elongated at >= MIC after 48 hrs by microscopy. The test is classed as functional, organism-based.
In test [9] the test system is Listeria monocytogenes. Briefly: Antibacterial activity against extracellular Listeria monocytogenes EGDe assessed as reduction in bacterial count at four times of MIC after 24 hrs by time-kill study. The test is classed as functional, organism-based. The method in brief: as §1
Test [10] concerns Listeria monocytogenes. The test is described as follows: Antibacterial activity against extracellular Listeria monocytogenes EGDe assessed as reduction in bacterial count at eight times of MIC after 6 hrs by time-kill study. The test is classed as functional. The essentials: as §1
Test [11] concerns Listeria monocytogenes. Briefly: Antibacterial activity against extracellular Listeria monocytogenes EGDe assessed as reduction in bacterial count at four times of MIC after 6 hrs by time-kill study. The test is classed as functional. The method in brief: as §1
In test [12] the test system is Listeria monocytogenes. Briefly: Antibacterial activity against extracellular Listeria monocytogenes EGDe assessed as reduction in bacterial count at eight times of MIC after 24 hrs by time-kill study. The test is classed as functional, organism-based. The essentials: as §1

Turning to `CC1(C)S[C@@H]2[C@H](NC(=O)[C@H](N)c3ccc(O)cc3)C(=O)N2[C@H]1C(=O)O`, the outcome in the test with Listeria monocytogenes [1], in the test with Listeria monocytogenes [2], in the test with Listeria monocytogenes [3], with Listeria monocytogenes [4] and in the test on Listeria monocytogenes [7] was inactive. Besides, the result in the test on Listeria monocytogenes [5] and with Listeria monocytogenes [6] was Active.
For `COc1c(N2C[C@@H]3CCCN[C@@H]3C2)c(F)cc2c(=O)c(C(=O)O)cn(C3CC3)c12` [MOXIFLOXACIN], the result in the test on Listeria monocytogenes [2], in the test with Listeria monocytogenes [8], in the test with Listeria monocytogenes [3], in the test on Listeria monocytogenes [4], with Listeria monocytogenes [9] and in the test with Listeria monocytogenes [6] was Active. The result with Listeria monocytogenes [12] was Active. The log10CFU/ml in the test on Listeria monocytogenes [10] and with Listeria monocytogenes [11] was 3 each time. The result in the test on Listeria monocytogenes [7] was inactive.
